ABCG2 inh: inhibitors of human ABCG2 transporter, ABCB1 counter-screen. Q9UNQ0. IgMXP3 cells, JC-1 efflux, flow cytometry. inhibition, % at 6.6 µM. hit rate 0.1% among 190,000. AID 1325;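 active = inhibition above 80%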
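Measure – % inhibition of efflux relative to nicardipine and DMSO · Test system – ABCG2 IgMXP3 and barcoded ABCB1 CCRF-Adr cell mix · Control set – nicardipine as high control, DMSO as low control · Compound – one concentration, 6.6 µM final · Signal – flow cytometry of retained JC-1 fluorescence · Timing – 10 min exposure at 25 °C with rotation, no wash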
MEKK2 mut-MEK5: signal of MEK5 binding to mutant human MEKK2 PB1 domain. bead flow cytometry, Alexa488-MEK5 binding to MEKK2 mutant. percent response, % at 10 µM. hit rate 0.35% among 290,000; in the data active = percent response above about 24%, passing the limit was not always enough
MEKK2wt PB1 HTS: raises or lowers MEK5 binding to wildtype human MEKK2 PB1 domain; bead flow cytometry, Alexa488-MEK5 binding to MEKK2 WT; actives lie on both sides; binding response (% of control), % at 10 µM; hit rate 1.1% among 290,000; in the data active = binding response below about 67% or above about 130%
WT yeast gro inh: growth inhibition of WT yeast, mitochondrial fusion screen | mitochondrial fusion phenotypic screen, WT strain | inhibition, % at 10 µM | hit rate 2.1% among 190,000 | AID 1362; in the data active = inhibition above about 58%; tested in S. cerevisiae
ABCB1 inh: human ABCB1 inhibition, ABCG2 as counter-screen. P08183. CCRF-Adr cells, JC-1 efflux, flow cytometry. inhibition, % at 6.6 µM. hit rate 0.067% among 190,000. AID 1326; in the data active = inhibition above about 40%;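 also: higher value means more JC-1 retained so stronger ABCB1 efflux block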
MEKK3 PB1 HTS: modulators (inhibitors or enhancers) of MEK5 binding to human MEKK3 PB1 domain; bead-based flow cytometry, Alexa488-MEK5 binding to MEKK3; actives lie on both sides; 0 = blocked by unlabeled MEK5, 100 = vehicle; binding response (% of control), % at 10 µM; hit rate 1.4% among 290,000; AID 1529;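 active = binding response more than 3 SD above or below the average of its plate-row segment, actives on both sides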;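 also: Alexa488 bead fluorescence after subtracting the streptavidin-only scavenger bead signal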
Target sequence (Q99759 whole entry, looked up, the tested form may be a part): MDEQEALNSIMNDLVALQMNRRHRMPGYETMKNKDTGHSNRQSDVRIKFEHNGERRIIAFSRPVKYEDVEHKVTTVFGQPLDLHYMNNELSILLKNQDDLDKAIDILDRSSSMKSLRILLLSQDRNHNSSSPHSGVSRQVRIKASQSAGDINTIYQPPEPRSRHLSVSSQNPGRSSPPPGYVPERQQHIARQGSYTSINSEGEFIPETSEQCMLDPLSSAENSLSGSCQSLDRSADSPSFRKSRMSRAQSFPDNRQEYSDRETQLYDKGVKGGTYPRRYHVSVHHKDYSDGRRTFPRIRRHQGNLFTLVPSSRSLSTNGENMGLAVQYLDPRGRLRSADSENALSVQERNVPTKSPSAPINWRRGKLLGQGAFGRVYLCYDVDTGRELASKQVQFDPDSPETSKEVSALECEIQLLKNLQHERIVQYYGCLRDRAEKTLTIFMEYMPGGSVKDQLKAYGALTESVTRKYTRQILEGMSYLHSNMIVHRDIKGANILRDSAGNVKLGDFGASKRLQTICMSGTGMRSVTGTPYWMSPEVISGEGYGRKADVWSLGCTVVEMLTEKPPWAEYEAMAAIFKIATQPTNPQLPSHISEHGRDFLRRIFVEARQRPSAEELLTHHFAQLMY
MEKK2wt confirm: raises or lowers MEK5 binding to wildtype human MEKK2, retest | bead flow cytometry, Alexa488-MEK5 binding to MEKK2 WT; actives lie on both sides | hit rate 2.4% among 5,900 | binding response (% of control), % at 10 µM | shares compounds with MEKK3 PB1 HTS; in the data active = binding response below about 16% or above about 210%; inactive = in between
MEKK2mut-MEK5: signal of MEK5 binding to mutant human MEKK2, retest; shares compounds with MEKK3 PB1 HTS; bead flow cytometry, Alexa488-MEK5 binding to MEKK2 mutant; percent response, % at 10 µM; hit rate 2% among 5,900; AID 1893; in the data active = percent response mostly above about 71%, no sharp cut-off; inactive = mostly below about 38%;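 also: higher means compound restores mutant binding toward wildtype level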
MEKK3-MEK5 inh: MEKK3-MEK5 PB1 inhibition, single concentration confirmation | shares compounds with MEKK3 PB1 HTS | bead flow cytometry, Alexa488-MEK5 binding to MEKK3; hits give low values | binding response (% of control), % at 10 µM | hit rate 1.8% among 5,900;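 active = binding response below 72% of control, or above a set upper limit, though filed actives all read lower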;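 also: lower values mean stronger disruption of MEK5 binding to MEKK3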
Each line names hits and unclear results; the compound was inactive in the other large screens (follow-up assays come after a bar, where shown); [ ] = another dose, or the depositor's remark. Most compounds without a hit are left out; they make up all but 3.5% or so of the library.

N#Cc1cc([N+](=O)[O-])cnc1NCC(O)CO (stereo not drawn)	MEKK2wt PB1 HTS 2.0[inhibitor], MEKK3 PB1 HTS 2.0[inhibitor] | MEKK2wt confirm inactive | MEKK2mut-MEK5 inactive | MEKK3-MEK5 inh inactive
CCCCOC(=O)c1ccc(NC(=O)/C=C/c2cccs2)cc1	none
Fc1ccccc1N1CCN(C(c2ccncc2)c2nnnn2C2CCCC2)CC1 (stereo not drawn)	MEKK3 PB1 HTS 77.0[inhibitor] | MEKK2wt confirm inactive | MEKK2mut-MEK5 inactive | MEKK3-MEK5 inh inactive
CCOc1ccc(-c2ccc(SCC(=O)Nc3nnc(CC)s3)nn2)cc1	none
CC(CNc1nc2ccc(Cl)cc2n2cnnc12)c1ccccc1 (stereo not drawn)	none (no result: ABCG2 inh, WT yeast gro inh, ABCB1 inh)
O=C(CSc1nnc(COc2ccc(Cl)cc2)o1)N1CCCCC1	none (no result: ABCG2 inh, WT yeast gro inh, ABCB1 inh)
Cc1c(NC(=O)CCCCCN2C(=O)c3ccccc3C2=O)c(=O)n(-c2ccccc2)n1C	none
CN(CCS(=O)(=O)c1ccc(Cl)cc1)Cc1cccnc1	MEKK3 PB1 HTS 138 (no result: ABCG2 inh, WT yeast gro inh, ABCB1 inh) | MEKK2wt confirm inactive | MEKK2mut-MEK5 inactive | MEKK3-MEK5 inh inactive
O=S(=O)(Nc1ccc2c(c1)OCO2)c1cccs1	MEKK3 PB1 HTS 132 | MEKK2wt confirm inactive | MEKK2mut-MEK5 inactive | MEKK3-MEK5 inh inactive
Cc1cccc(C(=O)Nc2ccccc2C(=O)NCc2ccco2)c1	none (no result: ABCG2 inh, WT yeast gro inh, ABCB1 inh)
N/C(Cc1cccc2ccccc12)=N\OC(=O)c1ccccc1F	none (no result: ABCG2 inh, WT yeast gro inh, ABCB1 inh)
COc1ccc(S(=O)(=O)N(CCC(N)=O)Cc2ccco2)cc1OC	MEKK3 PB1 HTS 50.0[inhibitor] (no result: ABCG2 inh, WT yeast gro inh, ABCB1 inh) | MEKK2wt confirm inactive | MEKK2mut-MEK5 inactive | MEKK3-MEK5 inh inactive
CC(=O)c1ccc(N(CC(=O)NC2CCCCC2)C(=O)CNC(=O)c2ccco2)cc1	none (no result: ABCG2 inh, WT yeast gro inh, ABCB1 inh)
Cc1ccsc1/C=N/NC(=O)C1C(=O)NCC1c1ccccc1 (stereo not drawn)	none (no result: ABCG2 inh, WT yeast gro inh, ABCB1 inh)
O=C(CN1N=C(c2ccccc2)CCC1=O)NCc1ccco1	none
CCOc1ccc(Oc2c(/C=N/NC(=O)C3CC3)c(C)nn2-c2ccccc2)cc1	MEKK3 PB1 HTS 131 | MEKK2wt confirm inactive | MEKK2mut-MEK5 inactive | MEKK3-MEK5 inh inactive
CCn1c2ccccc2c2nnc(SCC(=O)Nc3c(C)n(C)n(-c4ccccc4)c3=O)nc21	MEKK2wt PB1 HTS 2.0[inhibitor], MEKK3 PB1 HTS 2.0[inhibitor] | MEKK2wt confirm inactive | MEKK2mut-MEK5 inactive | MEKK3-MEK5 inh inactive
Cc1nc(Cl)c(C(=O)NC(=O)NCc2ccccc2)c(C)c1Cl	MEKK3 PB1 HTS 142 | MEKK2wt confirm inactive | MEKK2mut-MEK5 inactive | MEKK3-MEK5 inh inactive
O=C(Cc1c(Cl)cccc1Cl)OCC(=O)N1CCN(C(=O)c2ccco2)CC1	none
Cc1onc(C(=O)N2CCN(c3ccccc3F)CC2)c1-c1ccccc1Cl	MEKK3 PB1 HTS 130.0 | MEKK2wt confirm inactive | MEKK2mut-MEK5 inactive | MEKK3-MEK5 inh inactive
CCOC(=O)C(=Cc1ccc(F)cc1)C(=O)OCC	MEKK2 mut-MEK5 33.0 | MEKK2wt confirm inactive | MEKK2mut-MEK5 inactive | MEKK3-MEK5 inh inactive
CC(=O)Nc1ccc(C(=O)Nc2nc(-c3ccccn3)cs2)cc1	none
Cc1nn2c(C(F)(F)F)c3c(nc2c1-c1ccccc1)CCC3	MEKK3 PB1 HTS 1.0[inhibitor] (no result: MEKK2wt PB1 HTS) | MEKK2wt confirm inactive | MEKK2mut-MEK5 inactive | MEKK3-MEK5 inh inactive
O=C(NNCC(O)COc1ccccc1)c1ccccc1 (stereo not drawn)	MEKK3 PB1 HTS 138 | MEKK2wt confirm inactive | MEKK2mut-MEK5 inactive | MEKK3-MEK5 inh inactive
O=C(CN1N=C(c2ccc(Cl)cc2)CCC1=O)NCc1cccnc1	MEKK3 PB1 HTS 142 | MEKK2wt confirm inactive | MEKK2mut-MEK5 inactive | MEKK3-MEK5 inh inactive
